Reference: PubChem BioAssay AID493047 (Johns Hopkins Ion Channel Center, 2011)
Calls of active or inactive are those of the source.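 The calls were made as follows: active = a rise or drop in KCNQ3 potassium channel activity at some tested dose, with a dose-response curve obtained; inactive = no effect at any dose, or no curve.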

The compounds below were run against Potassium voltage-gated channel subfamily KQT member 3 (Rattus norvegicus) (UniProt O88944) (assay: KCNQ3 channel potentiation by KCNQ2 openers, dose response, selectivity assay for KCNQ2 activator project, cell-based, thallium flux, CHO-K1 transient KCNQ3, rat (AID 493047)). Settings: CHO-K1 transient KCNQ3, FluxOR thallium flux fluorescence; series mostly up to 30 µM.
Chain of Potassium voltage-gated channel subfamily KQT member 3 (Rattus norvegicus) (O88944 whole entry, looked up): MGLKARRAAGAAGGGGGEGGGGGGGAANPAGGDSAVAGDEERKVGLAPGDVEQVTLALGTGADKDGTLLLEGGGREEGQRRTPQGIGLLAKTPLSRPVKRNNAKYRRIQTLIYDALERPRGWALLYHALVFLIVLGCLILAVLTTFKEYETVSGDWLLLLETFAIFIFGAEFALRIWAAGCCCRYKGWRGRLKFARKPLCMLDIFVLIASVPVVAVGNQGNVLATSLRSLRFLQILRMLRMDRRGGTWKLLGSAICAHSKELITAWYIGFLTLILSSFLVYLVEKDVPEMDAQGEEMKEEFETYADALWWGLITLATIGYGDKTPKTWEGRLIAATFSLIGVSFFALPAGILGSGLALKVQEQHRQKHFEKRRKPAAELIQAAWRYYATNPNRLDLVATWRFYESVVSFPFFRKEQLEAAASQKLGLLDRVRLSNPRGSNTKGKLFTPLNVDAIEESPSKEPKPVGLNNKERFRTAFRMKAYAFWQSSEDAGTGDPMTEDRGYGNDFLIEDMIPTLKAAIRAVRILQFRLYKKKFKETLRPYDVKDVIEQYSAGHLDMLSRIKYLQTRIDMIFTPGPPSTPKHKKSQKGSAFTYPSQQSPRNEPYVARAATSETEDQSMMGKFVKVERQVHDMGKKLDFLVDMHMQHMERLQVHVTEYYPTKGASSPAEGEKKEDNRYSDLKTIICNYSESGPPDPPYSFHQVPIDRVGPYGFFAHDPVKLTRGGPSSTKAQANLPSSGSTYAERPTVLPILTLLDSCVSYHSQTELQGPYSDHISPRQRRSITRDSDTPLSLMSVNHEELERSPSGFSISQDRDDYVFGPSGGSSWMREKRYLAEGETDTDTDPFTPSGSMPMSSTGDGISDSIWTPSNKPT
In short: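 Assay system – transiently transfected CHO-K1 cells · Reagent – potassium/thallium sulfate stimulus buffer · Schedule – FluxOR dye loading 90 min, compound exposure 20 min, both RT, dark · Signal – FluxOR thallium-flux fluorescence · Read-out – % change of flux ratio relative to vehicle · Control set – vehicle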

outcome, inactive:
Cc1cccc(C)c1NC(=O)C1CC2CCC1C2 (stereo not given)
Cc1ccc(C)c(NC(=O)C2CC3CCC2C3)c1 (stereo not given)
Cc1cc(C)c(NC(=O)CC(C)(C)C)c(Cl)c1
Cc1cc(C)c(NC(=O)C2CC3CCC2C3)c(C)c1 (stereo not given)
CCCCC(=O)Nc1c(C)cc(C)cc1Cl
